Test results as given in ChEMBL document CHEMBL1125717, “Synthesis and biological evaluation of cyclopropyl analogues of 2-amino-5-phosphonopentanoic acid” (J Med Chem, 1991).

Tests used:
[1] = Compound was tested in vitro for Non N-methyl-D-aspartate glutamate receptor binding using [3H]- -Kainate; set-up: species or system Rattus norvegicus
Procedure, shortened: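 Rat forebrain synaptic membranes (male Sprague–Dawley, 30–45 days old) were treated with 0.04% Triton X-100 for 30 min at 37 °C and washed in 50 mM Tris/acetate pH 7.4. Incubation used 0.5 nM [3H]kainate and graded compound concentrations, with 0.25–0.35 mg/mL membrane, for 60 min at 4 °C. Bound ligand was separated by centrifugation; 0.1 mM kainate defined nonspecific binding. IC50 was derived by logit–log and Ki by Cheng–Prusoff, from ≥3 triplicate experiments.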

[2] = target: Glutamate NMDA receptor; experiment: Compound was tested in vitro for N-methyl-D-aspartate glutamate receptor binding using [3H]L-glutamate; format: protein-complex assay
Procedure, shortened: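 Rat forebrain synaptic plasma membranes (male Sprague–Dawley, 30–45 days old) were pretreated with 0.04% Triton X-100 for 30 min at 37 °C and washed four times in 50 mM Tris/acetate, pH 7.4. Incubation: 10 nM [3H]-L-glutamate, membranes at 0.25–0.35 mg/mL final, 10 min at 4 °C, then filtration through PEI-treated filters. Nonspecific binding: 0.1 mM L-glutamate. IC50 by logit–log; Ki by Cheng–Prusoff. Mean ± SEM, ≥3 experiments in triplicate.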

[3] = target: Glutamate NMDA receptor; experiment: Compound was tested in vitro for its inhibitory activity against N-methyl-D-aspartate glutamate receptor using [3H]MK-801; format: protein-complex assay
Procedure, shortened: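 Functional modulation assay on washed rat synaptic membranes pretreated with 0.04% v/v Triton X-100. Incubated 30 min at 25 °C with 5.0 nM [3H]MK-801, 10.0 nM L-glutamate and graded compound concentrations in 50 mM Tris/acetate, pH 7.4. Filter-bound radioactivity counted by scintillation. Nonspecific binding: 60 μM MK-801. IC50 from logit–log transformation. Mean ± SEM, ≥3 experiments in triplicate.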

[4] = Compound was tested in vitro for Non N-methyl-D-aspartate glutamate receptor binding using [3H]kainate; set-up: species or system Rattus norvegicus
Procedure, shortened: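 Triton X-100-treated (0.04%, 30 min, 37 °C), washed rat forebrain synaptic membranes (male Sprague–Dawley, 30–45 days), 0.25–0.35 mg/mL final in 50 mM Tris/acetate, pH 7.4. Incubated with 0.5 nM [3H]kainate for 60 min at 4 °C; bound ligand separated by centrifugation. Nonspecific binding: 0.1 mM kainate. IC50 by logit–log; Ki by Cheng–Prusoff. Mean ± SEM, ≥3 experiments in triplicate.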

Compound	Ki [1]	Ki [2]	IC50 [3]	Ki [4]
NC(CCCP(=O)(O)O)C(=O)O (centres undefined)	> 100 µM	0.42 µM	–	–
N[C@@]1(C(=O)O)CC1CCP(=O)(O)O (some centres undefined)	–	26.7 µM	18.1 µM	> 100 µM
N[C@]1(C(=O)O)CC1CCP(=O)(O)O (some centres undefined)	–	18.7 µM	15.2 µM	> 100 µM
NC(C(=O)O)C1CC1CCP(=O)(O)O (centres undefined)	–	> 50 µM	–	> 100 µM
N[C@H](C[C@@H]1CC1P(=O)(O)O)C(=O)O (some centres undefined)	–	1.6 µM	2.7 µM	> 100 µM
NC(C(=O)O)C1CC1CP(=O)(O)O (stereo in doubt; 13a)	–	18.9 µM	22.6 µM	–
NC(C(=O)O)C1CC1CP(=O)(O)O (stereo in doubt; 13b)	–	9.5 µM	13.3 µM	> 100 µM
NC(C(=O)O)C1CC1CCCP(=O)(O)O (stereo in doubt; 33c)	–	12.5 µM	–	> 100 µM
NC(C(=O)O)C1CC1CCCP(=O)(O)O (stereo in doubt; 33d)	–	> 50 µM	–	–
O=C(O)[C@@H]1C[C@H](CP(=O)(O)O)CCN1 [SELFOTEL]	–	0.16 µM	0.14 µM	> 100 µM
